Source: ChEMBL document CHEMBL3091318, “Potent and broad-spectrum antibacterial activity of indole-based bisamidine antibiotics: synthesis and SAR of novel analogs of MBX 1066 and MBX 1090” (2013)
Converted amounts (≈) assume the structure as drawn.

Experiments:
Type in all cases: functional
Escherichia coli [1] = test: Antimicrobial activity against TolC efflux-deficient Escherichia coli K-12 after 16 to 20 hrs by broth microdilution method
In short: (§1)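 CLSI broth microdilution. Log-phase cultures grown in cation-adjusted Mueller–Hinton broth and seeded at 1×10^5 CFU/mL. Plates incubated at 37 °C with shaking for 16–20 h. DMSO stocks of compound were diluted into medium to 1% DMSO final. Growth was read as OD600. MIC (μg/ml) is the lowest concentration with no apparent growth, averaged over at least 3 assays.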

Escherichia coli [2] = test: Antimicrobial activity against efflux pump-positive Escherichia coli K-12 after 16 to 20 hrs by broth microdilution method; in short: as §1
Enterococcus faecalis [3] = test: Antimicrobial activity vancomycin-resistant Enterococcus faecalis ATCC 51575 after 16 to 20 hrs by broth microdilution method
In short: (§2)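 CLSI broth microdilution. Log-phase cultures in cation-adjusted Mueller–Hinton broth were seeded at 1×10^5 CFU/mL and incubated at 37 °C with shaking for 16–20 h. Compounds were diluted from DMSO stocks to a final 1% DMSO. Growth was read as OD600, and MIC was taken as the lowest concentration with no apparent growth. At least 3 runs were done, and the average MIC is reported in μg/ml.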

Staphylococcus aureus [4] = test: Antimicrobial activity against Staphylococcus aureus ATCC 25923 after 16 to 20 hrs by broth microdilution method; in short: as §2
Staphylococcus aureus [5] = test: Antimicrobial activity methicillin-resistant against Staphylococcus aureus clinical isolate 1094 after 16 to 20 hrs by broth microdilution method
Enterococcus faecalis [6] = test: Antimicrobial activity Enterococcus faecalis ATCC 29212 after 16 to 20 hrs by broth microdilution method; in short: as §1
Bacillus anthracis = test: Antimicrobial activity against Bacillus anthracis Sterne after 16 to 20 hrs by broth microdilution method; in short: as §2
Pseudomonas aeruginosa [7] = test: Antimicrobial activity against efflux pump-positive Pseudomonas aeruginosa PAO1 ATCC BAA-47 after 16 to 20 hrs by broth microdilution method; in short: as §1
Acinetobacter baumannii = test: Antimicrobial activity against Acinetobacter baumannii ATCC 19606 after 16 to 20 hrs by broth microdilution method; in short: as §1
Klebsiella pneumoniae = test: Antimicrobial activity against Klebsiella pneumoniae ATCC 13882 after 16 to 20 hrs by broth microdilution method; in short: as §1
Pseudomonas aeruginosa [8] = test: Antimicrobial activity against efflux pump mexAB-oprM-deficient Pseudomonas aeruginosa PAO1 after 16 to 20 hrs by broth microdilution method; in short: as §1

SMILES	MIC (Escherichia coli [1])	MIC (Escherichia coli [2])	MIC (Enterococcus faecalis [3])	MIC (Staphylococcus aureus [4])	MIC (Staphylococcus aureus [5])	MIC (Enterococcus faecalis [6])	MIC (Bacillus anthracis)	MIC (Pseudomonas aeruginosa [7])	MIC (Acinetobacter baumannii)	MIC (Klebsiella pneumoniae)	MIC (Pseudomonas aeruginosa [8])
Cl.N=C(N)c1ccc2cc(-c3ccc(-c4cc5ccc(C(=N)N)cc5[nH]4)cc3)[nH]c2c1	0.16 µg/mL	0.63 µg/mL	0.16 µg/mL	0.16 µg/mL	0.31 µg/mL	0.04 µg/mL	0.08 µg/mL	10 µg/mL	40 µg/mL	0.63 µg/mL	–
CC(=O)O.c1cc2cc(-c3ccc(-c4cc5ccc(C6=NCCCN6)cc5[nH]4)s3)[nH]c2cc1C1=NCCCN1	0.31 µg/mL	0.63 µg/mL	0.16 µg/mL	0.08 µg/mL	0.16 µg/mL	0.16 µg/mL	0.16 µg/mL	5 µg/mL	5 µg/mL	0.63 µg/mL	1.25 µg/mL
CC(=O)O.c1cc2cc(-c3ccc(-c4cc5ccc(C6=NCCN6)cc5[nH]4)nc3)[nH]c2cc1C1=NCCN1	0.63 µg/mL	2.5 µg/mL	0.31 µg/mL	0.31 µg/mL	0.31 µg/mL	0.31 µg/mL	0.31 µg/mL	> 80 µg/mL	> 80 µg/mL	2.5 µg/mL	> 80 µg/mL
CC(=O)O.c1cc2cc(-c3cnc(-c4cc5ccc(C6=NCCN6)cc5[nH]4)cn3)[nH]c2cc1C1=NCCN1	0.63 µg/mL	20 µg/mL	10 µg/mL	5 µg/mL	5 µg/mL	20 µg/mL	2.5 µg/mL	> 80 µg/mL	> 80 µg/mL	10 µg/mL	> 80 µg/mL
CC(=O)O.c1cc2cc(-c3cnc(-c4cc5ccc(C6=NCCCN6)cc5[nH]4)cn3)[nH]c2cc1C1=NCCCN1	0.31 µg/mL	2.5 µg/mL	0.31 µg/mL	0.31 µg/mL	0.31 µg/mL	0.31 µg/mL	0.16 µg/mL	5 µg/mL	> 80 µg/mL	1.25 µg/mL	5 µg/mL
O=C(O)C(F)(F)F.c1cc2cc(CCc3cc4ccc(C5=NCCCN5)cc4[nH]3)[nH]c2cc1C1=NCCCN1	0.31 µg/mL	2.5 µg/mL	2.5 µg/mL	0.63 µg/mL	1.25 µg/mL	5 µg/mL	0.63 µg/mL	10 µg/mL	80 µg/mL	–	10 µg/mL
c1cc2cc(CCCc3cc4ccc(C5=NCCCN5)cc4[nH]3)[nH]c2cc1C1=NCCCN1	1.25 µg/mL (≈ 2.85 µM)	80 µg/mL (≈ 182 µM)	0.63 µg/mL (≈ 1.44 µM)	20 µg/mL (≈ 45.6 µM)	20 µg/mL (≈ 45.6 µM)	80 µg/mL (≈ 182 µM)	20 µg/mL (≈ 45.6 µM)	> 80 µg/mL	> 80 µg/mL	–	> 80 µg/mL
c1cc2cc(CCCCc3cc4ccc(C5=NCCCN5)cc4[nH]3)[nH]c2cc1C1=NCCCN1	0.16 µg/mL (≈ 0.354 µM)	1.25 µg/mL (≈ 2.76 µM)	0.31 µg/mL (≈ 0.685 µM)	0.63 µg/mL (≈ 1.39 µM)	1.25 µg/mL (≈ 2.76 µM)	2.5 µg/mL (≈ 5.52 µM)	1.25 µg/mL (≈ 2.76 µM)	40 µg/mL (≈ 88.4 µM)	> 80 µg/mL	–	40 µg/mL (≈ 88.4 µM)
CCOC(=N)c1ccc2cc(-c3ccc(-c4cc5ccc(C(=N)OCC)cc5[nH]4)cc3)[nH]c2c1.Cl	–	–	10 µg/mL	0.63 µg/mL	5 µg/mL	2.5 µg/mL	2.5 µg/mL	> 80 µg/mL	–	> 80 µg/mL	> 80 µg/mL
N/C(=N\O)c1ccc2cc(-c3ccc(-c4cc5ccc(/C(N)=N\O)cc5[nH]4)cc3)[nH]c2c1	0.63 µg/mL (≈ 1.48 µM)	> 80 µg/mL	1.25 µg/mL (≈ 2.94 µM)	0.31 µg/mL (≈ 0.73 µM)	1.25 µg/mL (≈ 2.94 µM)	2.5 µg/mL (≈ 5.89 µM)	0.16 µg/mL (≈ 0.377 µM)	> 80 µg/mL	–	> 80 µg/mL	> 80 µg/mL
Cl.N/N=C(/N)c1ccc2cc(-c3ccc(-c4cc5ccc(/C(N)=N\N)cc5[nH]4)cc3)[nH]c2c1	0.63 µg/mL	2.5 µg/mL	0.63 µg/mL	0.63 µg/mL	1.25 µg/mL	0.63 µg/mL	0.31 µg/mL	10 µg/mL	> 80 µg/mL	1.25 µg/mL	–
